Results as given in ChEMBL document CHEMBL3232843, “Novel pyrrolidine diketopiperazines selectively inhibit melanoma cells via induction of late-onset apoptosis” (J Med Chem, 2014).
Activity calls are given as the source filed them. No cut-off for these calls is given here.

How the values were obtained:
A549 [1] = test: Cytotoxicity against human A549 cells after 72 hrs by CellTiter-Glo luminescence assay; assay type: functional, cell-based; settings: A549, 72 h
How it was run: (§1)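 1250 cells per well in serum-free medium (F12 for CHO-K1 and A549, DMEM for M14). Compounds given as 10-point 1:3 serial dilutions from a 300 µM stock, plus a gefitinib control. Incubated 72 h at 37 °C, 5% CO2. CellTiter-Glo added for 15 min at room temperature, then luminescence read. Viability normalized to media-only wells (0%) and 1% DMSO wells (100%). Run in triplicate.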

[2] = Cytotoxicity against CHOK1 cells after 72 hrs by CellTiter-Glo luminescence assay; assay type: cell-based; settings: Cricetulus griseus, CHO-K1, 72 h; how it was run: as §1
M14 [3] = test: Cytotoxicity against human M14 cells after 72 hrs by CellTiter-Glo luminescence assay; assay type: functional, cell-based; settings: for IC50: M14, 72 h; how it was run: as §1
[4] = Cytotoxicity against CHOK1 cells at 100 uM after 72 hrs by CellTiter-Glo luminescence assay; assay type: cell-based, Cricetulus griseus; settings: chinese hamster, CHO-K1 cells; read-out: INH; how it was run: as §1
M14 [5] = test: Cytotoxicity against human M14 cells assessed as cell viability after 24 hrs using GF-AFC as substrate by ApoTox-Glo triplex assay; assay type: functional, cell-based
How it was run: (§2)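 M14 cells, 1250 per well, in serum-free DMEM, settled 4 h, then given 1:3 serial dilutions. Ionomycin, terfenadine and panobinostat were the controls. Incubated 4, 24, 48 or 72 h at 37 °C. A reagent containing 400 µM GF-AFC (live-cell protease, ex 400/em 505 nm) and 400 µM bis-AAF-R110 (dead-cell protease, ex 485/em 520 nm) was applied for 30 min at 37 °C. Caspase-Glo 3/7 (DEVD) luminescence was then read after 30 min at room temperature.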

M14 [6] = test: Induction of apoptosis human M14 cells assessed as caspase activity after 24 to 48 hrs using DEVD peptide as substrate by ApoTox-Glo triplex assay; assay type: functional, cell-based; how it was run: as §2
M14 [7] = test: Cytotoxicity against human M14 cells assessed as cell viability at 100 uM after 4 hrs using bis-AAF-R110 as substrate by ApoTox-Glo triplex assay; assay type: functional, cell-based; how it was run: as §2
M14 [8] = test: Induction of apoptosis human M14 cells assessed as caspase activity at 100 uM after 4 hrs using DEVD peptide as substrate by ApoTox-Glo triplex assay; assay type: functional, cell-based; how it was run: as §2
M14 [9] = test: Cytotoxicity against human M14 cells assessed as cell viability at 100 uM after 4 hrs using GF-AFC as substrate by ApoTox-Glo triplex assay; assay type: functional, cell-based; how it was run: as §2
[10] = target: T1, Protein deacetylase HDAC6 (Homo sapiens) (UniProt Q9UBN7); test: Inhibition of HDAC6 (unknown origin) up to 100 uM
T1 sequence (whole entry): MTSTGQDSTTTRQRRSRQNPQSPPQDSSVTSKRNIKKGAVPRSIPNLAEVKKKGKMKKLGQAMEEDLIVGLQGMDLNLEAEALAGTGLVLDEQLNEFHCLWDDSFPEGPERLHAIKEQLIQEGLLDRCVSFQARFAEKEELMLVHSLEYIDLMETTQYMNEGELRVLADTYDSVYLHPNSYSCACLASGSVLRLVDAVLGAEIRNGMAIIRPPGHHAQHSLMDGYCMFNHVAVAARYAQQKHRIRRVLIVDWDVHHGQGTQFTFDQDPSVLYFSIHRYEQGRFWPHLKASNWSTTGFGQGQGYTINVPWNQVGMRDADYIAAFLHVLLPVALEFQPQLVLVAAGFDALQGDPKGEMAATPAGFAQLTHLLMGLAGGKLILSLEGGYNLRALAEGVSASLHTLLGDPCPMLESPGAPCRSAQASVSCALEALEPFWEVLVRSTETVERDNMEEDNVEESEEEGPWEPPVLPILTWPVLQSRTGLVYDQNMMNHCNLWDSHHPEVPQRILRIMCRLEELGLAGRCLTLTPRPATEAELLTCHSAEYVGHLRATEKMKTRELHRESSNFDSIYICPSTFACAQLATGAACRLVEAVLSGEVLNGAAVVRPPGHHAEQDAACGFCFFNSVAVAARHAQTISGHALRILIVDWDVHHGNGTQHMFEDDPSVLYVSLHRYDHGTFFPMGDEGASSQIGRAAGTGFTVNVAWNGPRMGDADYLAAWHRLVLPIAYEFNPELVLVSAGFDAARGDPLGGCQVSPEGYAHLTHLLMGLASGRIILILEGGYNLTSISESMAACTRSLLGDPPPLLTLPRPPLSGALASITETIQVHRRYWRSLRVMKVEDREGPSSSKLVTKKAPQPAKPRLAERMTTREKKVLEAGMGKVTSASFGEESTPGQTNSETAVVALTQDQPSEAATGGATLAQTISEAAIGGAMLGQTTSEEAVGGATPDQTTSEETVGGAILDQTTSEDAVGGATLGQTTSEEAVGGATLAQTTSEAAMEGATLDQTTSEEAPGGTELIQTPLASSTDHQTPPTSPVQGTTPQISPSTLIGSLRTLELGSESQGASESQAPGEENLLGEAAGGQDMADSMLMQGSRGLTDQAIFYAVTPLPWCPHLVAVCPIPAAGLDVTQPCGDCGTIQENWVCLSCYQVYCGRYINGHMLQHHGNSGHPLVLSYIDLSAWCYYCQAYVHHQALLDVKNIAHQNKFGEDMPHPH

[11] = target: Histone deacetylase 1 (Homo sapiens) (UniProt Q13547); test: Inhibition of HDAC1 (unknown origin) up to 100 uM
Histone deacetylase 1 (Homo sapiens), sequence (Q13547 whole entry): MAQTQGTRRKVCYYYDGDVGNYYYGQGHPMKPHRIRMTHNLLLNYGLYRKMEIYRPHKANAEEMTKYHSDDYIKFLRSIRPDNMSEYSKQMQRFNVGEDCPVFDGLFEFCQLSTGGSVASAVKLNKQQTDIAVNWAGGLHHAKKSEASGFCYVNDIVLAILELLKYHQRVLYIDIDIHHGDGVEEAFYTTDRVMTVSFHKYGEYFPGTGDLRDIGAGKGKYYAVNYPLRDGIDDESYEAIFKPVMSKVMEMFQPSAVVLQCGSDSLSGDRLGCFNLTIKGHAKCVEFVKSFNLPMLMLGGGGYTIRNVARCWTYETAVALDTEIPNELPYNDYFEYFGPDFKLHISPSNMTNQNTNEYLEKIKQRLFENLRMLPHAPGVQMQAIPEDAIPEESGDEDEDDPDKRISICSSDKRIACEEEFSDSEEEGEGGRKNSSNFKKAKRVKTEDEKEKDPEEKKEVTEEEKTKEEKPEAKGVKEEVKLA

[12] = target: Histone deacetylase 2 (Homo sapiens) (UniProt Q92769); test: Inhibition of HDAC2 (unknown origin) up to 100 uM
Histone deacetylase 2 (Homo sapiens), sequence (Q92769 whole entry): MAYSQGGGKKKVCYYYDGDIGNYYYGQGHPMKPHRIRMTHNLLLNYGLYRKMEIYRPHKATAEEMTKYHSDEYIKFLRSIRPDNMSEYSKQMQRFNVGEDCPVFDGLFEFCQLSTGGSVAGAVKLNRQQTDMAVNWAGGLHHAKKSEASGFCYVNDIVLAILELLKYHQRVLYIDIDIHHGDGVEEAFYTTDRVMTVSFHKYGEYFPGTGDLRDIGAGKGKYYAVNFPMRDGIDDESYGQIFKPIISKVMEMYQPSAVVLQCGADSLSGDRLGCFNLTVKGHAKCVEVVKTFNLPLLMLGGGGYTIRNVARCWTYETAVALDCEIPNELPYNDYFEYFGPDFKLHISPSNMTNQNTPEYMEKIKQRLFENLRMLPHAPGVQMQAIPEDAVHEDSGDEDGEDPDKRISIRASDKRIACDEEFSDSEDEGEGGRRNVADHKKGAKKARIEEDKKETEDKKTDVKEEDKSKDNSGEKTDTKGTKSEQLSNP

M14 [13] = test: Cytotoxicity against human M14 cells assessed as cell viability at 100 uM after 48 hrs by CellTiter-Glo luminescence assay; assay type: functional, cell-based
How it was run: (§3)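 M14 cells, 1250 per well, in serum-free DMEM. Compounds given in 10-point 1:3 dilution series starting at 100 µM; controls were gefitinib, doxorubicin and ionomycin. Incubated at 37 °C, 5% CO2. CellTiter-Glo luminescence read at 4, 24, 48 and 72 h. Viability normalized to media-only wells and 1% DMSO-treated wells.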

M14 [14] = test: Cytotoxicity against human M14 cells assessed as cell viability at 100 uM after 24 hrs by CellTiter-Glo luminescence assay; assay type: functional, cell-based; how it was run: as §3
M14 [15] = test: Cytotoxicity against human M14 cells assessed as cell viability at 100 uM after 4 hrs by CellTiter-Glo luminescence assay; assay type: functional, cell-based; how it was run: as §3
[16] = (§4) Cytotoxicity against mouse B16F10 cells expressing p53 mutant after 48 hrs by hexosaminidase assay; assay type: functional, cell-based; settings: B16-F10, 48 h
How it was run: (§5)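 SK-MEL-28 or B16/F10 cells plated in 96-well plates, grown overnight, then treated with 0–50 µM compound for 48 h. Cells washed with PBS, given hexosaminidase substrate for 30 min at 37 °C, then developer. Absorbance read at 405 nm. Percent viability = treated/control absorbance × 100.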

B16-F10 = test: as §4; assay type: functional, cell-based; how it was run: as §5
SK-MEL-28 [17] = test: Cytotoxicity against human SK-MEL-28 cells expressing B-raf V600E mutant after 48 hrs by hexosaminidase assay; assay type: functional, cell-based; how it was run: as §5
M14 [18] = test: Cytotoxicity against human M14 cells at 100 uM after 72 hrs by CellTiter-Glo luminescence assay; assay type: functional; settings: M14, 72 h; how it was run: as §1
A549 [19] = test: Cytotoxicity against human A549 cells at 100 uM after 72 hrs by CellTiter-Glo luminescence assay; assay type: functional; settings: A549, 72 h; how it was run: as §1
M14 [20] = test: Cytotoxicity against human M14 cells expressing […] mutant; assay type: functional, cell-based
[21] = Cytotoxicity against human M262 cells expressing B-raf V600E mutant; assay type: functional, cell-based
[22] = Cytotoxicity against human M238 cells expressing B-raf V600E mutant; assay type: functional, cell-based
[23] = Cytotoxicity against human M249 cells expressing B-raf V600E mutant; assay type: functional, cell-based
[24] = Cytotoxicity against human M229 cells expressing B-raf V600E mutant; assay type: functional, cell-based
SK-MEL-28 [25] = test: Cytotoxicity against human SK-MEL-28 cells expressing B-raf V600E mutant; assay type: functional, cell-based
[26] = Cytotoxicity against human M263 cells expressing B-raf V600E mutant; assay type: functional, cell-based
[27] = Cytotoxicity against human M321 cells expressing B-raf V600E mutant; assay type: functional, cell-based
M14 [28] = test: Induction of apoptosis human M14 cells assessed as caspase activity after 4 to 24 hrs using DEVD peptide as substrate by ApoTox-Glo triplex assay; assay type: functional, cell-based; how it was run: as §2
M14 [29] = test: Cytotoxicity against human M14 cells assessed as cell viability after 4 hrs using bis-AAF-R110 as substrate by ApoTox-Glo triplex assay; assay type: functional, cell-based; how it was run: as §2
M14 [30] = test: Cytotoxicity against human M14 cells assessed as cell viability after 4 hrs using GF-AFC as substrate by ApoTox-Glo triplex assay; assay type: functional, cell-based
How it was run: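 M14 #5 cells, 1250 per well in serum-free DMEM, pre-incubated 4 h at 37 °C, 5% CO2. Compounds added as 1:3 serial dilutions; incubated 4, 24, 48 and 72 h. Per time point, a reagent containing 400 µM GF-AFC (live-cell protease) and 400 µM bis-AAF-R110 (dead-cell protease) was added for 30 min at 37 °C, then fluorescence was read. Caspase-Glo 3/7 was added next, 30 min at room temperature, then luminescence.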

CCC[C@H]1CNC(=O)C(=O)N1C[C@@H]1CCCN1C[C@@H](CC1CCCCC1)N1C[C@H](Cc2ccc(O)cc2)N(CCC23CC4CC(CC(C4)C2)C3)C(=O)C1=O
IC50 (A549 [1]): > 50000 nM | IC50 [2]: > 50000 nM | IC50 (M14 [3]): > 50000 nM

CCC[C@@H]1CNC(=O)C(=O)N1C[C@@H]1CCCN1C[C@H](Cc1ccc(O)cc1)N1C[C@@H](Cc2ccc(O)cc2)N(CC(CC)c2ccccc2)C(=O)C1=O (some centres undefined)
cytotoxicity at 72 h, 100 µM [4]: 0%

Cc1[nH]c2ccccc2c1CCNCc1ccc(/C=C/C(=O)NO)cc1
Activity (M14 [5]): Dose-dependent effect | Activity (M14 [6]): Active | Activity (M14 [7]): inactive | Activity (M14 [8]): inactive | Activity (M14 [9]): inactive

O=C1NC[C@H](Cc2ccccc2)N(C[C@@H]2CCCN2C[C@H](Cc2ccccc2)N2C[C@H](Cc3ccc(O)cc3)N(CCC34CC5CC(CC(C5)C3)C4)C(=O)C2=O)C1=O
inhibition [10]: inactive | inhibition [11]: inactive | inhibition [12]: inactive | Activity (M14 [13]): Active | Activity (M14 [14]): Active | Activity (M14 [15]): inactive | IC50 [16]: 1150 nM | inhibition (B16-F10): Dose-dependent effect | inhibition (SK-MEL-28 [17]): Dose-dependent effect | inhibition (M14 [3]): Dose-dependent effect | IC50 (M14 [3]): 750 nM

CCC[C@@H]1CNC(=O)C(=O)N1C[C@@H]1CCCN1C[C@H](Cc1ccc(O)cc1)N1C[C@@H](Cc2ccc(O)cc2)N(CC2CCCC2)C(=O)C1=O
inhibition at 100 µM (M14 [18]): 3% | cytotoxicity at 72 h, 100 µM [4]: 7% | inhibition at 100 µM (A549 [19]): 5%

CCCS(=O)(=O)Nc1ccc(F)c(C(=O)c2c[nH]c3ncc(-c4ccc(Cl)cc4)cc23)c1F [VEMURAFENIB]
IC50 (M14 [20]): 150 nM | IC50 [21]: 100 nM | IC50 [22]: 100 nM | IC50 [23]: 100 nM | IC50 [24]: 100 nM | IC50 (SK-MEL-28 [25]): 100 nM | IC50 [26]: 100 nM | IC50 [27]: 100 nM

CC(C)(C)c1ccc(C(O)CCCN2CCC(C(O)(c3ccccc3)c3ccccc3)CC2)cc1 (centres undefined)
Activity (M14 [28]): Active | Activity (M14 [29]): Active | Activity (M14 [30]): Active
